Rows were chosen to be rich in hits. Some 2.1% of all compounds tested hit in one or more screens of this group.
SUMO HTRF inh = blocks human SUMOylation mediated by UBC9; P63279; HTRF SUMOylation assay, SAE1/SAE2 + UBC9, in vitro; inhibition, % at 35 µM; actives 0.36% (n = 290,000); in the data active = inhibition above about 50%, passing the limit was not always enough
Target sequence (P63279 whole entry, looked up): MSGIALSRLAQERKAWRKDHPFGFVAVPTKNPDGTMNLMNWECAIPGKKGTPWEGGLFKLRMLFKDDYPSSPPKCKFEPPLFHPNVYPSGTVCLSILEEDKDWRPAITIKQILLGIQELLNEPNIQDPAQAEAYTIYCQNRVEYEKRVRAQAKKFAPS
DNA FID counter = displaces DNA intercalator in HCV helicase counter-screen; DNA fluorescent intercalator displacement, fluorescence; inhibition, % at 7.9 µM; actives 0.17% (n = 290,000); in the data active = inhibition above about 37%;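 note: higher means more ethidium bromide displaced from hairpin DNA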
HCV NS3 hel inh = blocks Hepatitis C virus NS3 helicase unwinding | AID 1800 | inhibition, % at 10.9 µM | actives 0.56% (n = 290,000) | NS3 helicase DNA unwinding, Cy5 molecular beacon fluorescence;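 active = inhibition above the mean of all tested compounds plus 3 SD, set per campaign, cut at about 35% in these data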
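Assay system: hepatitis C virus NS3 helicase domain fragment enzyme. Also added: annealed dual-labelled DNA beacon duplex, ATP-started. Timing: 1 h reaction at 25 °C, ATP-initiated. Technique: Cy5 fluorescence at 0 and 60 min, beacon hairpin quenching. Evaluation: % inhibition of unwinding. Replication: one well per compound.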
IMP-1 inh = blocks Pseudomonas aeruginosa IMP-1 metallo-beta-lactamase; purified IMP-1, nitrocefin hydrolysis, epi-absorbance fluorescence; actives 0.45% (n = 290,000); inhibition, % at 5.6 µM; AID 1556;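 active = inhibition above the mean plus 3 SD of all compounds in the same screening run, cut at about 4.5% in these data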
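Assay system: purified IMP-1; Quantity: IMP-1 0.2 nM before substrate addition; Medium: HEPES buffer pH 7.1 with ZnSO4 and Brij 35; Incubation: 15 min enzyme–compound preincubation, then 25 min nitrocefin reaction, 25 °C; Signal: fluorescence quenching readout, ex 480/em 530 nm; Controls: DMSO with and without IMP-1; Repeats: singlicate testing.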
VIM-2 inh = blocks Pseudomonas aeruginosa VIM-2 metallo-beta-lactamase. purified VIM-2, nitrocefin hydrolysis, epi-absorbance fluorescence. inhibition, % at 5.6 µM. actives 0.89% (n = 290,000);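 active = inhibition above the mean of all tested compounds plus 3 SD, cutoff set per screening run, cut at about 7.5% in these data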;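 note: red hydrolysis product quenches plate fluorescence so inhibitors raise well fluorescence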
Numbers stand for hits; - = inactive; . = no result shown.

SMILES	SUMO HTRF inh	DNA FID counter	HCV NS3 hel inh	IMP-1 inh	VIM-2 inh
O=C(c1cc(Cl)nc2ccccc12)N1CCN(S(=O)(=O)c2ccccc2[N+](=O)[O-])CC1	-	-	-	4.5	-
Cc1ccc(NC(=O)Cc2nnc(SCC(=O)NC3CCCC3)n2C)c(C)c1	-	-	-	-	-
Cc1cc(C)c(/C=N/NC(=O)c2nnn(-c3nonc3N)c2CN2CCC(C)CC2)c(C)c1	-	-	-	-	-
COc1ccc2c(c1)c(=O)oc1c(C)c(OCc3ccc(C(=O)O)cc3)ccc12	55	-	-	-	-
O=C(NCc1ccco1)c1cccn2c(=O)c3cc4ccccc4cc3nc12	77.8	-	-	-	-
COc1cc(CNCCc2ccccc2)cc(Br)c1OCC(=O)Nc1ccccc1C	-	44	-	-	-
COC(=O)c1c(/N=C/N(C)C)sc2c1CCN(c1ncc(C(F)(F)F)cc1Cl)C2	-	-	-	5.0	-
CCOc1ccc(S(=O)(=O)N2CCCC(C(=O)NCC3CCCO3)C2)cc1 (stereo not given)	-	-	-	-	-
CN1C(=O)/C(=C/c2ccc(C(=O)Nc3ccc(O)cc3C(=O)O)cc2)SC1=S	-	39	-	-	-
CCC1(N(C(C)=O)c2ccc(OC)cc2)C(=O)c2ccccc2C1=O	-	-	-	21	-
O=S(=O)(NC1CCCCC1)c1ccc(Br)s1	-	-	-	-	-
C=CCn1c(CNC(=O)c2ccccc2F)nnc1SCC(=O)NC(C)c1ccccc1 (stereo not given)	-	-	-	-	-
O=C(CSc1ccc(Br)cc1)Nc1ccccc1N1CCOCC1	-	-	-	-	-
O=C(Nc1ccc(F)c(F)c1)c1cc(S(=O)(=O)N2CCN(c3ccccn3)CC2)ccc1F	-	-	-	4.6	-
CCCCc1c(C)c(C#N)c2nc3ccccc3n2c1NCCN(C)C	-	-	-	-	-
CCOC(=O)/C(=C/C=C1\Sc2cc(C)c(C)cc2N1CC)C(C)=O	-	-	-	4.8	-
CC1CCCN(CCCNC(=O)C2CC(=O)N(c3ccc(F)c(Cl)c3)C2)C1 (stereo not given)	-	-	-	5.8	-
CCn1cc(C(=O)O)c(=O)c2cc(F)c(N/N=C/c3ccccc3[N+](=O)[O-])cc21	-	-	-	-	-
CCOC(=O)c1nn(-c2ccc3c(c2)CCN3C(C)=O)cc1O	52	-	-	-	-
Cc1coc2c(C)c3oc(=O)c(CCC(=O)NCCCN4CCOCC4)c(C)c3cc12	-	-	-	-	10.7
Cc1ccc(CNc2ccccc2C(=O)O)s1	-	-	-	-	-
O=[N+]([O-])c1ccc(N2CCNCC2)cc1Sc1nc2ccccc2[nH]1	-	40	-	-	-
Cc1cccc(Nc2nc(N)c([N+](=O)[O-])c(NCc3ccccc3)n2)c1	-	-	-	-	-
Cc1noc(C)c1CN1C(=O)c2ccccc2C1=O	-	-	-	4.8	-
Cc1ccccc1NC(=S)Nc1cccc2cnccc12	97.2	-	-	-	8.0
SMILES	SUMO HTRF inh	DNA FID counter	HCV NS3 hel inh	IMP-1 inh	VIM-2 inh
Cc1oc2c(c1C(=O)c1ccc(Cl)cc1)C(=O)C(=O)c1ccccc1-2	71.0	-	-	-	-
Cc1oc2c(c(C)cc3oc(=O)c(CC(=O)NCC(=O)NCC(=O)O)c(C)c32)c1C	53	-	-	-	-
CN(C)S(=O)(=O)c1cccc(NC(=S)NC2CCCCC2)c1	-	-	-	-	-
COc1ccc(N(CN2C(=O)c3ccccc3C2=O)C(=O)C(C)C)cc1	-	-	-	-	-
O=S(=O)(Nc1ccc(-c2nc3cccnc3s2)cc1)c1ccccc1F	-	-	-	-	-
CCCC(=O)Nc1ccc(Cl)c(NC(=O)c2ccc([N+](=O)[O-])cc2Cl)c1	-	-	-	-	-
O=C(CN(C(=O)c1csnn1)c1ccc(Cl)cc1)NCc1ccc2c(c1)OCO2	-	-	-	-	-
Cc1cccc(CN2CCC(Oc3ccc(C(=O)N4CCCCC4)cc3)CC2)c1	-	-	-	-	-
Cc1ccc(S(=O)(=O)N/N=C/c2ccccc2F)cc1[N+](=O)[O-]	-	-	-	5.9	-
O=C(CN1C(=O)S/C(=C/c2cccn2-c2ccc(O)cc2)C1=O)N1CCCC1	-	-	-	-	9.0
CCN1CCN(Cc2c(O)ccc3c2O/C(=C\C=C\c2ccccc2)C3=O)CC1	-	-	36	-	-
N#Cc1cnn2c(-c3ccccc3)ccnc12	50	-	-	-	-
Cc1ccc(C2(C)NC(=O)N(Cc3c(C)noc3C)C2=O)cc1 (stereo not given)	-	-	-	-	-
O=S(=O)(O)c1cc(O)c2c(O)c(N=Nc3cc(Cl)ccc3O)c(S(=O)(=O)O)cc2c1	-	-	-	5.7	-
NC(=O)CC(NC(=O)Cc1ccc(Br)cc1)c1ccc(NCCc2ccccc2F)c([N+](=O)[O-])c1 (stereo not given)	63	.	.	.	.
O=C(CCCn1c(=O)c2cccn2c2cccnc21)NCc1cccc(Br)c1	-	-	-	7.2	-
CCN(CC)S(=O)(=O)c1cccc(C(=O)N/N=C/c2cc(OC)c(O)c(OC)c2)c1	-	-	-	-	-
CCCC[n+]1c2ccccc2cc2ccccc21	-	38	-	-	-
O=C(NCCCc1ccccc1)c1cncc(Br)c1	-	-	-	-	-
O=C(NCC1CCCCC1)c1cc2ccccc2cc1O	-	-	-	-	-
CCCCN(CC)CCNC(=O)c1cc2c(=O)[nH]c3ccc(C)cc3c2s1	-	-	-	-	8.3
O=C1OC(c2ccccc2)c2ccc3ccccc3c21 (stereo not given)	-	-	-	-	9.5
COc1ccc2c(c1)c(=O)oc1c(C)c(OCc3cc(C(=O)O)oc3C)ccc12	70	-	-	-	-
O=C(CSc1nncs1)Nc1nnc(-c2ccccc2)o1	-	-	-	-	-
O=C(CNC(=O)c1ccc(Br)o1)OCC(=O)c1cccc([N+](=O)[O-])c1	-	-	-	-	-
SMILES	SUMO HTRF inh	DNA FID counter	HCV NS3 hel inh	IMP-1 inh	VIM-2 inh
COC(=O)c1c(NC(=O)Cc2cccs2)sc2c1CCCC2	-	-	-	4.5	-
COc1ccccc1C(=O)Nc1c(C(=O)N(CCN(C)C)Cc2ccco2)oc2ccccc12	-	37.3	-	-	-
O=C(NCc1ccc(Cl)cc1)c1cc([N+](=O)[O-])ccc1Cl	-	-	-	-	-
O=C(Cc1cc(=O)[nH][nH]1)N/N=C/c1c(F)cccc1Cl	-	-	-	-	-
Cc1ccc(C(=O)NC2(O)C(=O)c3ccccc3C2=O)cc1C	.	-	-	-	-
S=C1Cc2ccccc2N1	60.4	-	-	-	-
FC(F)(F)c1ccccc1NC(=S)Nc1cccc2cnccc12	-	-	-	-	-
c1cncc(Nc2c3ccccc3nc3ccccc23)c1	-	37.3	-	-	10.1
COc1ccc(C2=NN(C(=O)c3cccs3)C(c3ccccc3O)C2)cc1 (stereo not given)	56.5	-	-	-	-

Assay outcomes as filed in PubChem.
